This passage reports fold change (FC) and inhibition results from ChEMBL document CHEMBL4052798, “Design, synthesis and biological evaluation of indole derivatives as Vif inhibitors” (Bioorg Med Chem Lett, 2017).

Calls of active or inactive are those of the source. The rule behind the calls is not given here.

Test [1] relates to Human immunodeficiency virus 1. Kind of test: Inhibition of doxycycline-induced HIV1 Vif expressed in TREX-hVif-15 cells co-expressing EYFP-N1-tagged human A3G assessed as reduction in Vif-mediated A3G degradation by measuring fold change in mean fluorescence intensity at 50 uM by flow cytometric method. It is filed as cell-based. In outline:
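TREX-hvif-15 cells with Tet-On-regulated Vif were transfected with EYFP-N1-hA3G, and Vif was induced with 1 μg/mL Dox. Compounds were tested at 50 µM. A3G-EYFP mean fluorescence intensity was expressed as fold change and scored as: no or <1-fold; 1–2; 2–3; >3. Reference groups were A3G⁺/Vif⁻ and A3G⁺/Vif⁺.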
On the technique in general: Flow cytometry measures light scatter and fluorescence of single cells or particles in a stream.

In test [2] the test system is Human immunodeficiency virus 1. As to the kind of experiment: Inhibition of doxycycline-induced HIV1 Vif expressed in TREX-hVif-15 cells co-expressing EYFP-N1-tagged human A3G assessed as restoration of Vif-induced A3G degradation level at 20 uM after 48 hrs by Western blot analysis. It is filed as cell-based. In a few lines:
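TREX-hvif-15 cells were transfected with EYFP-N1-hA3G, and Vif was induced with 0.1 μg/mL Dox. Cells were treated with or without compound at 20 μM. A3G and Vif protein levels were detected by western blot, and A3G restoration was graded qualitatively, lowest to high.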
Background: In western blotting, separated proteins are transferred to a membrane and probed.

For the molecule `COc1ccc(-c2ccc3[nH]ccc3c2)cn1`, the fold change (FC) in test [1] was in the range of 1 to 2. Also, the inhibition entry in test [2] is “Active”.
The corresponding values for `O=Cc1ccc(-c2ccc3[nH]ccc3c2)nc1` are below 1 and “inactive”.
For `Nc1ccc(-c2ccc3[nH]ccc3c2)cn1`, in that order: 2 to 3 and “Active”.
For the molecule `O=Cc1cccc(-c2ccc3[nH]ccc3c2)n1`, in test [1], the fold change (FC) is 1 to 2. Besides, in test [2], the inhibition result was “Active”.
The corresponding values for `O=C(O)c1ccnc(-c2ccc3[nH]ccc3c2)c1` are 2 to 3 and “Active”.
The corresponding values for `O=Cc1ccc(-c2ccc3[nH]ccc3c2)cc1` are below 1 and “inactive”.
For the molecule `O=Cc1ccccc1-c1ccc2[nH]ccc2c1`, in test [1], the fold change (FC) lay in the range of 1 to 2. The inhibition result in test [2] is “inactive”.
For `O=C(O)c1ccc(-c2ccc3[nH]ccc3c2)nc1`, in that order: above 3 and “Active”.
For the molecule `c1ccc(-c2ccc3[nH]ccc3c2)nc1`, the fold change (FC) in test [1] was below 1. Moreover, the inhibition result in test [2] was “inactive”.
The corresponding values for `NC(=O)c1ccc(-c2ccc3[nH]ccc3c2)nc1` are 2 to 3 and “Active”.
As to `NC(=O)c1cncc(-c2ccc3[nH]ccc3c2)c1`, the fold change (FC) in test [1] is 1 to 2. Also, the inhibition result in test [2] was “Active”.
The corresponding values for `N#Cc1ccccc1-c1ccc2[nH]ccc2c1` are below 1 and “inactive”.
For `O=Cc1cccc(-c2ccc3[nH]ccc3c2)c1`, in that order: 1 to 2 and “Active”.
For `O=C(O)c1ccc(-c2ccc3[nH]ccc3c2)cc1`, in that order: 2 to 3 and “Active”.
For the molecule `Nc1cccnc1-c1ccc2[nH]ccc2c1`, the fold change (FC) in test [1] was in the range of 2 to 3. Besides, the inhibition result in test [2] is “Active”.
The corresponding values for `Nc1ncccc1-c1ccc2[nH]ccc2c1` are 1 to 2 and “Active”.
For `Nc1cccc(-c2ccc3[nH]ccc3c2)n1`, in that order: 1 to 2 and “Active”.
For `NC(=O)c1ccnc(-c2ccc3[nH]ccc3c2)c1`, in that order: 2 to 3 and “inactive”.
For the molecule `CS(=O)(=O)c1ccc(-c2ccc3[nH]ccc3c2)cc1`, in test [1], the fold change (FC) is 2 to 3. The inhibition result in test [2] was “Active”.
As for `O=C(O)Cc1ccc(-c2ccc3[nH]ccc3c2)cc1`, the fold change (FC) in test [1] is below 1. Further, in test [2], the inhibition result was “inactive”.
